# PTPN22 inh 2: blocks human PTPN22 phosphatase activity | Q9Y2R2 | recombinant LYP catalytic domain, DiFMUP fluorescence | inhibition, % at 2 µM | 96,000 compounds, 0.21% hits | AID 640;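 active = inhibition at 2 µM at or above a set limit, the screen mean plus 3 SD, cut at about 24% in these data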;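 note: 0% = DMSO with enzyme and 100% = enzyme fully blocked by orthovanadate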
# Rev-RRE block: disrupts HIV-1 Rev binding to RRE RNA | inhibition, % at 8 µM | 97,000 compounds, 0.79% hits | P05866 | Rev peptide-RRE RNA binding, FRET;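 active = inhibition above the screen-wide mean plus 3 SD, cut at about 35% in these data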;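 note: 0% = median DMSO wells and 100% = median Neomycin B control wells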
# Target sequence (P05866 whole entry, looked up): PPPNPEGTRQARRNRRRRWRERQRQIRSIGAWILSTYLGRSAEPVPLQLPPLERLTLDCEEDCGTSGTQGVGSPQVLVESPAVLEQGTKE
#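 Assay system: Labelled RRE RNA duplex and labelled Rev peptide | Times: 5 min preincubation and 15 min binding, 25 °C | Detection: FRET, ex 480 nm, em 540 and 671 nm | Evaluation: % inhibition of FRET ratio versus controls | Benchmarks: DMSO wells as 0% and neomycin B wells as 100% inhibition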
# EphB4 antag: blocks human EphB4 binding to ephrin-B2 | 97,000 compounds, 0.15% hits | inhibition, % at 7 µM | EphB4 LBD / TNYL-RAW-Alexa532 peptide, fluorescence polarization | AID 720;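 active = inhibition above the screen-wide mean inhibition plus 3 SD, cut at about 15% in these data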;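 note: 0% = DMSO wells and 100% = excess unlabeled TNYL-RAW peptide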
# PTPN22 act: activators of human LYP (PTPN22) phosphatase; AID 697; 96,000 compounds, 0.11% hits; Q9Y2R2; recombinant LYP, DiFMUP fluorescence; 0 = plate median, 100 = signal doubled; activation, % at 2 µM;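 active = activation at 2 µM above a set limit, the mean plus 5 SD, cut at about 37% in these data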
# PTPN22 act conf: confirmation of human LYP phosphatase activators; shares compounds with PTPN22 act; Recombinant LYP, DIFMUP fluorescence, activation; zero set by plate's median compound well; activation, % at 2 µM; 100 tested, under 10 active; call rule not given here
# Starred values were filed as active, the others as inactive; nt = not tested or not shown; [ ] = another dose, or the depositor's remark. Rows were chosen to be rich in hits. Some 1.3% of all compounds tested hit in one or more screens of this group.
SMILES,PTPN22 inh 2,Rev-RRE block,EphB4 antag,PTPN22 act,PTPN22 act conf
OCCOc1ccc(C2=NCCO2)cc1,-39,5,1,38*,-1
COc1ccc(C(=O)N2CCc3cc(OC)c(OC)cc3C2c2cccc([N+](=O)[O-])c2)cc1OC (centres undefined),-35,3,-5,39*,-8
CCOC(=O)N1CCC2(CC1)C(C#N)=C(N)Oc1c2sc2nc(C)cc(C)c12,5,18,0,-6,nt
CCOC(=O)CSCc1c(C#N)c2ccccc2n1C,-42,2,1,40*,4
CC(C)OC(=O)c1cccc(C(=O)OCc2ccco2)n1,-7,-3,-8,5,nt
C#CCn1c(S(=O)(=O)Cc2ccc(F)cc2)nc(-c2ccccc2)c1-c1ccccc1,-49,12,-1,45*,-7
COc1ccc2c(C)cc(=O)oc2c1C,1,4,2,-2,nt
CC1=C(C(N)=O)C(c2cccnc2)n2nc(SCc3ccccc3Cl)nc2N1 (centres undefined),-48,-2,-1,46*,3
Cc1cccc(NC(=O)CSc2nnc(Cn3cnc4ccccc43)o2)c1,-38,1,-7,38*,4
CC(=O)N1c2c(cc(Br)cc2S(=O)(=O)NCC2COc3ccccc3O2)CC1C (centres undefined),-33,7,-6,38*,-3
CCc1onc(C)c1C(=O)Nc1cc(C)ccc1OC,-44,2,-8,40*,-4
CC1CCc2c(sc(NC(=O)CSc3ncnc4c3cnn4-c3ccccc3Cl)c2C#N)C1 (centres undefined),11,13,3,-10,nt
CCOc1ccc(C2C=C(c3ccccc3)Nc3nnnn32)cc1 (centres undefined),-3,21,-7,1,nt
CN(C)c1ccc(/C=c2\sc3n(c2=O)CCCN=3)cc1,-21,37*,-1,19,nt
Cc1ccccc1OCC(=O)OC(C)CN1CCN(C)CC1 (centres undefined),-47,6,3,48*,4
COc1ccc2oc(=O)c(C(=O)Oc3ccc(NC(C)=O)cc3)cc2c1,6,8,1,-3,nt
COc1cccc(C(=O)CSc2nnc(CNS(C)(=O)=O)n2-c2ccc(C)cc2)c1,-4,10,-2,3,nt
N#C/C(=C\c1ccc(N2CCCC2)c([N+](=O)[O-])c1)c1nc2ccccc2[nH]1,2,37*,-7,0,nt
CCc1cc(C(=O)OC)c(NC(=O)C2CC(=O)NN2Cc2ccccc2)s1 (centres undefined),-2,2,0,5,nt
O=C(CCCC1=NS(=O)(=O)c2ccccc2N1)N1CCN(c2ccccc2)CC1,-41,2,-2,40*,3
CCc1ccccc1NC(=O)CSc1nnc(Cn2cnc3ccccc32)o1,2,2,1,-3,nt
CCC(=O)N1CCc2cc(Br)cc(S(=O)(=O)CCC(=O)NCC3CCCO3)c21 (centres undefined),-44,3,1,49*,-3
COc1ccc(OC)c(/C=N\NC(=O)CSc2nnc(CCCc3ccc(OC)c(C)c3)o2)c1,9,-6,1,-7,nt
COc1nc(-c2ccccc2)ccc1-c1noc(-c2ccccc2F)n1,8,5,-2,-10,nt
CC(C)(C)NC(=O)Cn1ccc(=N)c2ccccc21,-46,13,4,45*,3
SMILES,PTPN22 inh 2,Rev-RRE block,EphB4 antag,PTPN22 act,PTPN22 act conf
CCOC(=O)C(Oc1ccc2c(-c3ccc(OC)cc3)cc(=O)oc2c1C)c1ccccc1 (centres undefined),-38,-2,-1,44*,-10
CC(=O)Nc1nc(C2COc3ccccc3O2)cs1 (centres undefined),-38,5,-7,41*,2
CCOc1ccc(C(=O)NCc2cccnc2)cc1,3,3,4,-2,nt
Nc1nnc(SCC(=O)Nc2ccc(S(=O)(=O)N3CCOCC3)cc2)s1,26*,11,7,-27,nt
CC(C)(C)NC(=O)CSc1nc(O)cc(=O)n1-c1ccccc1F,5,53*,-4,-8,nt
O=C(COc1ccc2c(c1)CCC2)N1CCc2ccccc21,0,14,2,-1,nt
O=C(Nc1cccnc1)c1cccnc1Cl,-42,7,-3,38*,-4
CC1=C(C(N)=O)C(c2ccccn2)n2nc(SCc3ccccc3Cl)nc2N1 (centres undefined),-10,4,-9,8,nt
O=C1c2ccccc2C(=O)N1c1n[nH]c(CCc2ccccc2)n1,-49,4,1,43*,-4
N#Cc1ccc(Oc2ccc(/C=N/O)cn2)cc1,-1,6,3,6,nt
O=C(CCN1C(=O)c2ccccc2C1=O)Nc1cccnc1,6,5,1,-6,nt
CC(Sc1ccc(Cl)cc1)C(=O)NCc1cccnc1 (centres undefined),-38,7,14,37*,6
Cc1ccc(S(=O)(=O)N[C@H](C(=O)N2CCC(C(=O)NCC(=O)O)CC2)C(C)C)cc1,0,12,7,-2,nt
Cn1ncc2c(=O)n(CC(=O)NC34CC5CC(CC(C5)C3)C4)cnc21,1,6,-3,1,nt
COc1cccc(CN=CC2=C(O)CC(C)(C)CC2=O)c1OC,-8,-1,-3,13,nt
Cc1ccc(C(=O)NCCSc2ccc(Cl)cc2)cc1S(=O)(=O)Nc1ccccc1,5,22,2,0,nt
CCC1(C)Cc2c(sc3nnn(Cc4ccccc4Cl)c(=O)c23)CO1 (centres undefined),-2,9,0,6,nt
Cc1nnc(NC(=O)c2ccccc2F)s1,-42,4,-5,38*,6
Cc1c(Cl)c([N+](=O)[O-])nn1CC(=O)NC(C)C1CC2CCC1C2 (centres undefined),-1,3,0,-3,nt
Nc1cc(N)nc(SCC(=O)Nc2ccccc2)n1,-1,7,0,1,nt
O=C(CCC1N=C2c3ccccc3N=C(SCc3ccc(Cl)cc3)N2C1=O)NCc1ccco1 (centres undefined),4,2,-3,-6,nt
Cc1ccc(NC(=O)C2CCCN2C(=O)Oc2ccccc2)cc1 (centres undefined),-44,1,-9,39*,1
Cn1c(=O)c2c(nc(N3CCOCC3)n2Cc2c(F)cccc2Cl)n(C)c1=O,-2,7,3,2,nt
COc1ccc(OC)c(N(CC(=O)Nc2cccnc2)S(=O)(=O)c2ccccc2)c1,7,14,-5,-4,nt
CCC(=O)N1CCc2cc(Br)cc(S(=O)(=O)CC(=O)OC)c21,-6,2,-5,6,nt
CCCCC(CC)Cn1c(N)c(C#N)c2nc3ccccc3nc21 (centres undefined),6,25,1,-5,nt
CC1CCN(c2ncnc3nc[nH]c23)CC1,-43,3,-7,42*,-1
CCOc1ccc(N(C(C)C(=O)N/N=C(\C)c2cccc(NC(=O)c3ccccc3)c2)S(C)(=O)=O)cc1 (centres undefined),18,5,7,-15,nt
CCN1C=CC2=C(C#N)C(N)C(C#N)(C#N)C(c3ccccc3C(F)(F)F)C2C1 (centres undefined),5,58*,2,-5,nt
Nc1cc(N)nc(SCC(=O)c2ccccc2)n1,-40,-3,-3,43*,4

# Assay outcomes deposited in PubChem by several laboratories.
